According to ChEMBL document CHEMBL4673181, “An investigation of the antileishmanial properties of semi-synthetic saponins” (RSC Med Chem, 2020):

Experiments:
[1] = Selectivity index, ratio of ED50 for mouse RAW264.7 cells to ED50 for antileishmanial activity against axenic amastigote stage of Leishmania mexicana (MNYC/BZ/62/M379); format: toxicity; conditions: read-out: Ratio ED50
Outline: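 Selectivity index calculated as EC₅₀ in RAW macrophages (24 h alamarBlue cytotoxicity assay) divided by EC₅₀ against axenic L. mexicana amastigotes.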

[2] = Cytotoxicity against mouse RAW264.7 cells assessed as induction of cell killing incubated for 24 hrs by alamar blue dye based fluorescence analysis; conditions: read-out: ED50
Outline: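 Mouse macrophages seeded at 2.5×10^5 mL⁻¹ in DMEM/10% HIFBS, 24 h at 37 °C, 5% CO₂. Then washed and held 24 h in DMEM/2% HIFBS. Compounds 100 μM to 0.41 μM in 2% HIFBS medium for 24 h. alamarBlue 4 h, then fluorescence at 560/600 nm. Cycloheximide (50 μM) positive, DMSO negative control. EC₅₀ derived.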

Leishmania mexicana [3] = assay: Antileishmanial activity against axenic amastigote stage of Leishmania mexicana (MNYC/BZ/62/M379) assessed as induction of parasite killing incubated for 24 hrs by alamar blue dye based fluorescence analysis; format: functional; conditions: read-out: ED50 (the source's name)
Outline: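 L. mexicana axenic amastigotes (from promastigotes by pH/temperature shift; Schneider's with 20% HIFBS) at 4x10⁵ mL⁻¹, exposed to three-fold dilutions from 50 μM to 0.21 μM for 24 h at 33 °C in sealed plates. alamarBlue then added for another 24 h, fluorescence read at 560/600 nm. Amphotericin B (50 μM) positive, DMSO negative control. Duplicates on four occasions, EC₅₀ fitted.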

Leishmania mexicana [4] = assay: Antileishmanial activity against axenic amastigote stage of Leishmania mexicana (MNYC/BZ/62/M379) assessed as inhibition of parasite proliferation at 50 uM incubated for 24 hrs by alamar blue dye based fluorescence analysis; format: functional
Outline: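 Primary single-point screen at 50 μM, in duplicate. Axenic L. mexicana amastigotes at 4x10⁵ mL⁻¹ incubated with compound 24 h at 33 °C in sealed plates, then alamarBlue for a further 24 h at the same temperature. Viability read by fluorescence at 560/600 nm against amphotericin B (50 μM) and DMSO controls.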

Leishmania mexicana [5] = assay: Antileishmanial activity against axenic amastigote stage of Leishmania mexicana (MNYC/BZ/62/M379) infected in mouse RAW264.7 cells assessed as induction of parasite killing incubated for 24 hrs by alamar blue dye based fluorescence analysis; format: functional
Outline: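 RAW264.7 cells seeded at 2.5x10⁵ mL⁻¹ in DMEM with 10% HIFBS for 24 h at 37 °C, 5% CO₂, then infected with axenic amastigotes at 25x10⁵ mL⁻¹ in DMEM with 2% HIFBS for 24 h. Washed 5x, compound added for 24 h. Cells lysed with 0.05% SDS, then grown in Schneider's (pH7, 15% HIFBS) 48 h at 26 °C. alamarBlue 4 h, fluorescence 560/600 nm. Triplicate, three occasions.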

| SMILES | selectivity ratio [1] | CC50 at 24 h [2] [µM] | EC50 (Leishmania mexicana [3]) [µM] | inhibition at 50 µM (Leishmania mexicana [4]) [%] | ED50 (Leishmania mexicana [5]) [µM] |
| --- | --- | --- | --- | --- | --- |
| CC1(C)CC[C@]2(C(=O)O)CC[C@]3(C)C(=CC[C@@H]4[C@@]5(C)CC[C@H](O)[C@@](C)(C=O)[C@@H]5CC[C@]43C)[C@@H]2C1 | 3.8 | 36.6 | 9.6 | ≥ 95 |  |
| C[C@H](O)[C@H]1OC(C[C@@H]2OC[C@@]3(C)[C@@H]4CC[C@]5(C)[C@H](CC=C6[C@@H]7CC(C)(C)CC[C@]7(C(=O)O)CC[C@]65C)[C@@]4(C)CC[C@@H]3O2)[C@@H](O)[C@@H]1O (stereo partly specified) | 2.9 | 30.2 | 10.3 | ≥ 95 |  |
| CC1(C)CC[C@]2(C(=O)O)CC[C@]3(C)C(=CC[C@@H]4[C@@]5(C)CC[C@@H]6O[C@H]([C@H](O)[C@@H](O)[C@H](O)CO)OC[C@@]6(C)[C@@H]5CC[C@]43C)[C@@H]2C1 | 3 | 29.2 | 9.7 | ≥ 95 |  |
| CC(=O)OC[C@H](OC(C)=O)[C@H](OC(C)=O)[C@@H](OC(C)=O)[C@@H]1OC[C@@]2(C)[C@@H]3CC[C@]4(C)[C@H](CC=C5[C@@H]6CC(C)(C)CC[C@]6(C(=O)O)CC[C@]54C)[C@@]3(C)CC[C@@H]2O1 | 1.5 | 11.1 | 7.2 | ≥ 95 |  |
| CC(=O)OC[C@@]1(C)[C@@H]2CC[C@]3(C)[C@H](CC=C4[C@@H]5CC(C)(C)CC[C@]5(NC(=O)N5CCCC5)CC[C@]43C)[C@@]2(C)CC[C@@H]1O | 1 | 10.9 | 10.4 | ≥ 95 |  |
| CC1(C)CC[C@]2(NC(=O)N3CCC[C@H]3C(=O)O)CC[C@]3(C)C(=CC[C@@H]4[C@@]5(C)CC[C@@H]6OC(C)(C)OC[C@@]6(C)[C@@H]5CC[C@]43C)[C@@H]2C1 | 6 | 5.4 | 0.9 | ≥ 95 |  |
| COC(=O)[C@]12CCC(C)(C)C[C@H]1C1=CC[C@@H]3[C@@]4(C)CC[C@@H]5O[C@H](c6ccccc6C(=O)O)OC[C@@]5(C)[C@@H]4CC[C@@]3(C)[C@]1(C)CC2 | 0.5 | 4.8 | 10 | ≥ 95 |  |
| COC(=O)[C@]12CCC(C)(C)C[C@H]1C1=CC[C@@H]3[C@@]4(C)CC[C@@H]5O[C@H]([C@H](O)[C@@H](O)[C@H](O)[C@H](O)CO)OC[C@@]5(C)[C@@H]4CC[C@@]3(C)[C@]1(C)CC2 | 1.1 | 10.2 | 9.5 | ≥ 95 |  |
| CO[C@H]1O[C@H]([C@@H]2OC[C@@]3(C)[C@@H]4CC[C@]5(C)[C@H](CC=C6[C@@H]7CC(C)(C)CC[C@]7(C(=O)O)CC[C@]65C)[C@@]4(C)CC[C@@H]3O2)[C@@H](O)[C@H](O)[C@H]1O | 5 | 29.7 | 6 | ≥ 95 |  |
| CC1(C)CC[C@]2(C(=O)O)CC[C@]3(C)C(=CC[C@@H]4[C@@]5(C)CC[C@H](OC(=O)CCC(=O)O)[C@@](C)(COC(=O)CCC(=O)O)[C@@H]5CC[C@]43C)[C@@H]2C1 | > 44 | > 100 | 2.3 | ≥ 95 | >50 |
| CC1(C)CC[C@]2(C(=O)O)CC[C@]3(C)C(=CC[C@@H]4[C@@]5(C)CC[C@@H]6O[C@H]([C@H](O)[C@@H](O)[C@H](O)[C@H](O)CO)OC[C@@]6(C)[C@@H]5CC[C@]43C)[C@@H]2C1 | 6.7 | 29.6 | 4.5 | ≥ 95 |  |
| CC1(C)CC[C@]2(CO)CC[C@]3(C)C(=CC[C@@H]4[C@@]5(C)CC[C@@H]6O[C@H]([C@H](O)[C@@H](O)[C@H](O)[C@H](O)CO)OC[C@@]6(C)[C@@H]5CC[C@]43C)[C@@H]2C1 |  |  | > 50 | ≥ 95 |  |
| C#CCOC(=O)[C@]12CCC(C)(C)C[C@H]1C1=CC[C@@H]3[C@@]4(C)CC[C@H](O)[C@@](C)(CO)[C@@H]4CC[C@@]3(C)[C@]1(C)CC2 |  |  | 15.1 | ≥ 95 |  |
| CC1(C)CC[C@]2(C(=O)O)CC[C@]3(C)C(=CC[C@@H]4[C@@]5(C)CC[C@@H]6O[C@H](C[C@H]7O[C@H](CO)[C@@H](O)[C@H](O)[C@H]7O)OC[C@@]6(C)[C@@H]5CC[C@]43C)[C@@H]2C1 | 4.9 | 36.7 | 7.5 | ≥ 95 |  |
| COC(=O)[C@]12CCC(C)(C)C[C@H]1C1=CC[C@@H]3[C@@]4(C)CC[C@H](O)[C@@](C)(CO)[C@@H]4CC[C@@]3(C)[C@]1(C)CC2 |  |  | 12 | ≥ 95 |  |
| C=CCOC(=O)[C@]12CCC(C)(C)C[C@H]1C1=CC[C@@H]3[C@@]4(C)CC[C@H](O)[C@@](C)(CO)[C@@H]4CC[C@@]3(C)[C@]1(C)CC2 |  |  | 22.7 | ≥ 95 |  |
| CC1(C)CC[C@]2(C(=O)OCN3C(=O)c4ccccc4C3=O)CC[C@]3(C)C(=CC[C@@H]4[C@@]5(C)CC[C@H](O)[C@@](C)(CO)[C@@H]5CC[C@]43C)[C@@H]2C1 |  |  | 17.8 | ≥ 95 |  |
| CC1(C)CC[C@]2(C(=O)OCc3ccccc3[N+](=O)[O-])CC[C@]3(C)C(=CC[C@@H]4[C@@]5(C)CC[C@H](O)[C@@](C)(CO)[C@@H]5CC[C@]43C)[C@@H]2C1 |  |  | > 50 | ≥ 95 |  |
| CC1(C)CC[C@]2(C(=O)OCCC3OCCCO3)CC[C@]3(C)C(=CC[C@@H]4[C@@]5(C)CC[C@H](O)[C@@](C)(CO)[C@@H]5CC[C@]43C)[C@@H]2C1 |  |  | > 50 | ≥ 95 |  |
| CCOP(=O)(OCC)OC[C@@]1(C)[C@@H]2CC[C@]3(C)[C@H](CC=C4[C@@H]5CC(C)(C)CC[C@]5(NC(=O)N5CCOCC5)CC[C@]43C)[C@@]2(C)CC[C@@H]1O |  |  | 19.3 | ≥ 95 |  |
| CC1(C)CC[C@]2(NC(=O)N3CCCC3)CC[C@]3(C)C(=CC[C@@H]4[C@@]5(C)CC[C@H](O)[C@@](C)(CO)[C@@H]5CC[C@]43C)[C@@H]2C1 |  |  | 15.3 | ≥ 95 |  |
| CC1(C)CC[C@]2(NC(=O)NCCCn3ccnc3)CC[C@]3(C)C(=CC[C@@H]4[C@@]5(C)CC[C@@H]6OC(C)(C)OC[C@@]6(C)[C@@H]5CC[C@]43C)[C@@H]2C1 |  |  | 37.6 | ≥ 95 |  |
| COC(=O)[C@H](Cc1c[nH]cn1)NC(=O)N[C@]12CCC(C)(C)C[C@H]1C1=CC[C@@H]3[C@@]4(C)CC[C@@H]5OC(C)(C)OC[C@@]5(C)[C@@H]4CC[C@@]3(C)[C@]1(C)CC2 |  |  | 20.9 | ≥ 95 |  |
